Measurements gathered from unrelated publications.
Compare with care: the assays were run in different laboratories.
rep main protease: Replicase polyprotein 1ab, main protease (rep, Severe acute respiratory syndrome coronavirus 2, UniProt P0DTD1)

CC(C)(C)NC(=O)[C@@H]1CN(Cc2cccnc2)CCN1C[C@@H](O)C[C@@H](Cc1ccccc1)C(=O)N[C@H]1c2ccccc2C[C@H]1O  activity vs control (rep main protease; enzyme activity; inhibitor; FRET; 100 µM): 100%
Cc1ccc2nc(Cl)c(C=Nc3cc(Br)ccn3)cc2c1  ΔTm (rep main protease; thermal stability; 100 µM): 8 to 12 °C
CS(=O)(=O)CCNCc1ccc(-c2ccc3ncnc(Nc4ccc(OCc5cccc(F)c5)c(Cl)c4)c3c2)o1  activity vs control (rep main protease; enzyme activity; inhibitor; FRET; 100 µM): 100%
CC(C)C[C@H](NC(=O)OCc1ccccc1)C(=O)N[C@@H](CC(C)C)C(=O)N[C@@H](CC1CCNC1=O)C(=O)C(=O)NC1CC1 (some centres unmarked)  kinact/KI (rep main protease; enzyme activity; inhibitor): 90500 M⁻¹ s⁻¹
Clc1nc2ccccc2cc1/C=N\c1ccc(Br)nc1  ΔTm (rep main protease; thermal stability; 100 µM): 8 to 12 °C
CCN(C[C@H]1O[C@@H](n2cnc3c(N)ncnc32)[C@H](O)[C@@H]1O)S(=O)(=O)c1ccc(OC)c(C#N)c1  remaining activity (Replicase polyprotein 1ab, methyltransferase (rep, Severe acute respiratory syndrome coronavirus 2, UniProt P0DTD1); enzyme activity; inhibitor; 5 µM): 0.1%
CC(C)[C@H](NC(=O)OC(C)(C)C)C(=O)N1C[C@@H]2CCC[C@@H]2[C@H]1C(=O)N[C@H](C=O)C[C@@H]1CCNC1=O  ΔTm (rep main protease; thermal stability; 40 µM): 11 °C
C=C1CC[C@@H]2[C@](C)(CO)[C@H](O)CC[C@@]2(C)[C@@H]1C/C=C1/C(=O)OC[C@H]1O  remaining activity (rep main protease; enzyme activity; inhibitor; 20 µM): 96%
